{"source": "ChEMBL document CHEMBL4396917", "about": "“Synthesis and biological evaluation of novel benzylidene-succinimide derivatives as noncytotoxic antiangiogenic inhibitors with anticolorectal cancer activity in vivo” (Eur J Med Chem, 2019)", "key": {"[1]": {"test_system": "Chorioallantoic membrane", "experiment": "Antiangiogenic activity in Leghorn chicken fertilized egg chorioallantoic membrane assessed as impaired neovascularization with absence of vascular networks at 10 nM/egg measured after 48 hrs by CAM assay", "format": "functional, tissue-based", "details": "Gallus gallus", "outline": "(§1)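 Fertile Leghorn eggs incubated at 37.8°C, 40% humidity; window opened on day 7; compound, sunitinib or 0.9% NaCl mixed with DMSO applied on filter paper onto CAM; 48 h incubation, methanol fixation, photography; nascent vessels counted.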"}, "[2]": {"test_system": "Chorioallantoic membrane", "experiment": "Antiangiogenic activity in Leghorn chicken fertilized egg chorioallantoic membrane assessed as reduction in number of blood vessel formation at 20 nmol measured after 48 hrs by CAM assay relative to saline treated control", "format": "functional, tissue-based", "details": "Gallus gallus", "outline": "as §1"}, "[3]": {"experiment": "Induction of apoptosis in human HT-29 cells assessed as viable cells at 1 uM after 24 hrs by Annexin V-FITC/propidium iodide staining based flow cytometric analysis (reference value: 80.8%)", "format": "cell-based", "details": "read-out: Activity"}, "[4]": {"test_system": "HT-29", "experiment": "Induction of apoptosis in human HT-29 cells assessed as late apoptotic cells at 1 uM after 24 hrs by Annexin V-FITC/propidium iodide staining based flow cytometric analysis (reference value: 13.4%)", "format": "cell-based", "details": "ht-29, 24 h"}, "[5]": {"test_system": "HT-29", "experiment": "Induction of apoptosis in human HT-29 cells assessed as necrotic cells at 5 uM after 24 hrs by Annexin V-FITC/propidium iodide staining based flow cytometric analysis (reference value: 1.3 to 3.9%)", "format": "cell-based", "details": "ht-29, 24 h"}, "[6]": {"test_system": "HT-29", "experiment": "Induction of apoptosis in human HT-29 cells assessed as necrotic cells at 20 uM after 24 hrs by Annexin V-FITC/propidium iodide staining based flow cytometric analysis (reference value: 3.9%)", "format": "cell-based", "details": "ht-29, 24 h"}, "[7]": {"test_system": "HT-29", "experiment": "Induction of apoptosis in human HT-29 cells assessed as early apoptotic cells at 5 uM after 48 hrs by Annexin V-FITC/propidium iodide staining based flow cytometric analysis (reference value: 5.3%)", "format": "cell-based", "details": "ht-29, 48 h"}, "[8]": {"test_system": "HT-29", "experiment": "Induction of apoptosis in human HT-29 cells assessed as necrotic cells at 5 uM after 48 hrs by Annexin V-FITC/propidium iodide staining based flow cytometric analysis (reference value: 1.3%)", "format": "cell-based", "details": "ht-29, 48 h"}, "[9]": {"test_system": "HT-29", "experiment": "Antitumor activity against human HT-29 cells xenografted in mouse assessed as reduction in tumour volume at 60 mg/kg, po administered every other day for 3 weeks and measured at 20 days post-treatment relative to control", "format": "functional", "details": "HT-29, po"}, "[10]": {"test_system": "HT-29", "experiment": "Antitumor activity against human HT-29 cells xenografted in mouse assessed as reduction in mTOR phosphorylation in tumor at 20 to 60 mg/kg, po administered every other day for 3 weeks and measured at 20 days post treatment by immunohistochemical staining", "format": "functional, organism-based"}, "[11]": {"test_system": "HT-29", "experiment": "Downregulation of MMP2 expression in human HT-29 cells after 24 hrs by immunoblot analysis", "format": "functional, cell-based"}}, "note": "The source made the active and inactive calls. No cut-off for these calls is given here."}
{"smiles": "COc1ccc(NC(=O)c2cccc(/C=C3\\CC(=O)N(c4ccc(C)cc4)C3=O)c2)cc1", "values": [{"measurement": "Activity", "setting": "[1]", "value": "Active"}, {"measurement": "inhibition", "setting": "[2]", "value": 96.4, "unit": "%"}, {"measurement": "viability at 24 h, 1 µM", "setting": "[3]", "value": 79.9, "unit": "%"}, {"measurement": "Activity", "setting": "[4]", "value": 14.4, "unit": "%"}, {"measurement": "Activity", "setting": "[5]", "value": "0.8 to 4.7", "unit": "%"}, {"measurement": "Activity", "setting": "[6]", "value": 2.3, "unit": "%"}, {"measurement": "Activity", "setting": "[7]", "value": 9.7, "unit": "%"}, {"measurement": "Activity", "setting": "[8]", "value": 1.1, "unit": "%"}, {"measurement": "inhibition in vivo at 60 mg/kg", "setting": "[9]", "value": 53.5, "unit": "%"}, {"measurement": "inhibition", "setting": "[10]", "value": "Active"}, {"measurement": "inhibition", "setting": "[11]", "value": "Dose-dependent effect"}]}
